Only some compounds are listed: those with a hit (about 2.1% of all), similar ones and a draw of the others.
proKLK7 act: activates the human kallikrein-7 zymogen. P49862. purified proKLK7, EDANS-DABCYL substrate fluorescence; 100% is mature enzyme control, 0% vehicle. activation, % at 7 µM. hit rate 0.9% among 370,000;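 active = activation above the mean of all tested compounds plus 3 SD, computed per campaign excluding outliers beyond control limits, cut at about 13% in these data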
Runt-CBFb FRET: inhibitors of human RUNX1 Runt domain binding to CBFb | Q01196+Q13951 | Cerulean-Runt/Venus-CBFb FRET ratio 530/480, 1 h | inhibition, % at 20 µM | hit rate 0.46% among 220,000 | AID 1496;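 active = inhibition over about 50% at 20 µM in the single-dose screen, limit read from the data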;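 also: 0% = DMSO wells and 100% = excess unlabeled CBFb competitor control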
Target sequence (Q01196 whole entry, looked up, the tested form may be a part): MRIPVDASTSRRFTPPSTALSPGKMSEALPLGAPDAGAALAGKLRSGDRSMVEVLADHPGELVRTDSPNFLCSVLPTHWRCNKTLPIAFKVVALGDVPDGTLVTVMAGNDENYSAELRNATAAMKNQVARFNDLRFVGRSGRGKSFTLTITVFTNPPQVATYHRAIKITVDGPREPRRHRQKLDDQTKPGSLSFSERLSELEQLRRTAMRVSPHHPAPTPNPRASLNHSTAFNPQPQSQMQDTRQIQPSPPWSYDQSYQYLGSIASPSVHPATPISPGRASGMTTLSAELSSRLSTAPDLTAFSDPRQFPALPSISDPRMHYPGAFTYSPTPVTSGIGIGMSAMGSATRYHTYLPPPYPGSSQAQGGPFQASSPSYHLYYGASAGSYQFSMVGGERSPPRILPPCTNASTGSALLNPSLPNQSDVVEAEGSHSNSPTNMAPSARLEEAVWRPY
Target sequence (Q13951 whole entry, looked up, the tested form may be a part): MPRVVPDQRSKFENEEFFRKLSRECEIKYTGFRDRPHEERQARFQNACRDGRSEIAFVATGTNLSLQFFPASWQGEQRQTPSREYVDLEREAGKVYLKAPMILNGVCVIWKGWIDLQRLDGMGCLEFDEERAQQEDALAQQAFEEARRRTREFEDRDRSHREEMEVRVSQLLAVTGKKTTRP
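Buffer or medium: Tris pH 7.5 buffer with BSA. Assay system: Cerulean-labeled Runt domain protein. Amount: each fluorescent fusion protein 100 nM. Read-out basis: loss of energy transfer signal. Incubation: 1 h compound exposure, room temperature. Probe or stimulus: Venus-CBFb binding partner, 100 nM. Detection: FRET, excitation 422 nm, emission at 530 and 480 nm.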
Runt-SMMHC FRET: inhibitors of human RUNX1 Runt domain binding to CBFb-SMMHC | Q01196+Q13951 | Cerulean-Runt/Venus-CBFb-SMMHC FRET ratio 530/480, 1 h | inhibition, % at 20 µM | hit rate 0.74% among 220,000 | AID 1434;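 active = mean inhibition across duplicate retests at 20 µM reaching about 50%, limit read from the data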;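 also: 0% = DMSO wells and 100% = wells with excess untagged CBFb-SMMHC; inhibitors lower the FRET ratio by blocking Runt binding to CBFb-SMMHC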
MEX-5 binding: C. elegans MEX-5 TCR-2 RNA binding activity; AID 1832; hit rate 0.38% among 300,000; MEX-5/FITC-TCR2 RNA binding, fluorescence polarization; active compounds read low; Q9XUB2; activity score (negative = inhibition of binding), % at 10 µM;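 active = inhibition past about -25% in most replicates, and total fluorescence under double the plate's negative control median, limit read from the data; inconclusive = replicates evenly split on the limit, or fluorescence at least double controls; inactive = too little inhibition in most replicates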;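 also: 0% = DMSO and -100% = 5 µM competing unlabeled TCR2 RNA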
RanGTP-Impb inh: inhibitors of RanGTP-importin-beta interaction, primary screen, biochemical, FRET, CFP-Ran, YFP-importin-beta, homogeneous; cell-free CFP-Ran/YFP-importin-beta FRET ratio; inhibition, % (concentration not given with the values); hit rate 1.1% among 300,000; AID 2216;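 active = more than half of the replicate wells show a fall in the fluorescence ratio signal beyond about 16%, limit read from the data, passing the limit was not always enough; inconclusive = exactly half of the replicate wells pass the set limit; inactive = fewer than half of replicates pass the limit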;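 also: 0% = DMSO wells and 100% = Ran loaded with GDP instead of GTP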
RUNX1 CBFb TR: disrupts human RUNX1 Runt domain binding to CBFb; TR-FRET RUNX1 Runt domain-CBFb binding; shares compounds with Runt-CBFb FRET; hit rate 20% among 480; inhibition, % at 20 µM; AID 1502; in the data active = inhibition above about 40%
* = called active by the depositor; ? = inconclusive; / = not tested or not shown.

SMILES | proKLK7 act | Runt-CBFb FRET | Runt-SMMHC FRET | MEX-5 binding | RanGTP-Impb inh | RUNX1 CBFb TR
O=C(O)c1cccc(S(=O)(=O)Nc2ccc3oc(=O)sc3c2)c1 | 0 | 65* | 68* | -3 | 0 | 21
Cc1c(Cc2ccccc2)c(=O)oc2c(O)c(O)ccc12 | -5 | 19 | 8 | -2 | -1 | /
CCCN=C1N(C)C[C@@H]2[C@@H]3C(=O)N(Cc4ccccc4)C(=O)[C@@H]3[C@](CC)(C(=O)OC)N12 | 0 | / | / | / | / | /
CCOC(=O)c1c(NC(=O)C(C)Sc2cn(C)c3ccccc23)sc2c1CCC2 (configuration not stated) | 0 | -2 | 1 | 1 | 4 | /
CC(=O)c1sc(NC(=O)C2CCCN2S(=O)(=O)c2ccccc2F)nc1C (configuration not stated) | 0 | / | / | / | / | /
NC(=O)[C@@H]1CCCN1Cc1c(C(=O)N2CCN(C3CCCCC3)CC2)nc2ccccn12 | 2 | / | / | -3 | 112* | /
CCOC(=O)COc1ccc2c(C#N)c3ccccn3c2c1 | -3 | 20 | 92* | 1 | 5 | /
Nc1nc2ccc(S(=O)(=O)N3CCCCC3)cc2s1 | 1 | 56* | 56 | 3 | -5 | 6
O=C(O)CCCN1C(=O)C2C3CC(C2C1=O)C1C(c2ccccc2)c2sc(=O)[nH]c2SC31 (configuration not stated) | 0 | 14 | 15 | -1 | 8 | /
Cc1nc2ccccc2c(=O)n1/N=C/c1ccc([N+](=O)[O-])o1 | / | 57* | 86 | -1 | 1 | 3
CNC[C@H]1Oc2c(NC(=O)c3ccc(-c4nccs4)cc3)cccc2C(=O)N([C@@H](C)CO)C[C@@H]1C | 1 | / | / | / | / | /
COc1ccc(/C=C2\Oc3ccccc3C2=O)cc1 | 8 | / | / | / | / | /
O=Cc1ccc(N2N=C(c3ccccc3)CC2c2ccccc2)cc1 (configuration not stated) | -41 | / | / | 4 | 8 | /
O=C(NCCCn1ccnc1)c1[nH]c(C(F)(F)F)nc1-c1ccccc1 | 1 | / | / | / | / | /
Cc1onc(-c2ccccc2)c1C(=O)NC(=S)Nc1sc2c(c1C#N)CCCC2 | 0 | 51* | 37 | -2 | 0 | 10
Clc1cccc(Nc2c3c(nc4ncnn24)CCC3)c1 | 0 | 54* | -1 | -2 | 0 | 3
COC(=O)CC1C(=O)NC2CCCCC2N1C(=O)CCl (configuration not stated) | 1 | 51* | -6 | -1 | 4 | 35
CCC(C(=O)NC1CCCC1)N(C(=O)Cn1nnc(-c2ccc(C)o2)n1)c1ccc(F)cc1 (configuration not stated) | -1 | / | / | 1 | 5 | /
COc1ccc(C2C(C#N)=C(N)Oc3cc(O)ccc32)cc1OC (configuration not stated) | 0 | 10 | 42 | -5 | 56* | /
O=C(COc1cccc(Cl)c1Cl)Nc1ccc2c(c1)CCC2 | 1 | 63* | -13 | -5 | 3 | -27
COc1cc(F)ccc1-c1cc(C(=O)NCc2ccc(F)cc2)[nH]n1 | 0 | / | / | / | / | /
Fc1ccccc1C1CC(c2ccco2)=Nc2ccccc2S1 (configuration not stated) | 1 | 50* | 3 | -3 | 2 | 22
O=C(CSc1nnc(CNC(=O)c2ccco2)o1)Nc1nc2ccccc2s1 | 0 | 56* | 21 | -9 | 2 | 64*
COc1ccccc1N1CCN(Cc2ccsc2)CC1 | 1 | 54* | 1 | 3 | 7 | -6
O=C(O)c1[nH]c2ccccc2c1C(c1ccccc1)c1c(C(=O)O)[nH]c2ccccc12 | 0 | / | / | -4 | -6 | /
CCOC(=O)C1CC2=C(CCCC2=O)NC1=O (configuration not stated) | 0 | / | / | / | / | /
N#C/C(=C\c1ccco1)C(=O)Nc1cccc2ncccc12 | 2 | 61* | 29 | 1 | 9 | -7
CCC1CCCCN1C(=O)CSc1nc(N)c(NC(=O)c2ccco2)c(=O)[nH]1 (configuration not stated) | -1 | 63* | -12 | 0 | 2 | -9
CC(=O)N1CCN(C(=O)c2cccc(S(=O)(=O)NCc3ccccc3)c2)CC1 | 0 | / | / | 0 | 2 | /

Screening data from PubChem BioAssay.
